Data from ChEMBL document CHEMBL3865841, “Photosensitizer (PS)-cyanine dye (CD) conjugates: Impact of the linkers joining the PS and CD moieties and their orientation in tumor-uptake and photodynamic therapy (PDT)” (Eur J Med Chem, 2016).
Calls of active or inactive are those of the source. No cut-off for these calls is given here.

Columns and labels:
[1] = test system: U-87MG ATCC; assay: Phototoxicity against human U87 cells xenografted in immunocompromized nude mouse assessed as increase in tumor cure incidents at 1.5 umol/kg, iv preincubated for 24 hrs subsequent irradiation at 128 J/cm2 measured after 60 days; type: functional, organism-based
How it was run: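 Athymic nude mice bore s.c. U87 tumors (2 × 10⁶ cells) of 4–5 mm. Conjugate given i.v. at 1.5 µmol/kg. At 24 h post-injection tumors got 665 nm laser light, 128 J/cm², 14 mW/cm². Mice followed daily for regrowth; cure = no palpable tumor by day 60.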

[2] = Drug uptake in mouse colon 26 cell lysosomes assessed as color overlay at 0.25 to 2 uM after 4 to 24 hrs in dark by FluoSpheres yellow green dye-based confocal microscopic analysis; type: ADME, Lysosome; conditions: colon 26, 2 µM
How it was run: (§1)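 Colon-26 cells seeded at 1.25 × 10⁵ in glass-bottom dishes, cultured 24–48 h, then given conjugate at 0.25, 0.5, 1.0 or 2.0 µM in the dark at 37°C for 4 h and 24 h. Co-stained with MitoTracker Red 2.5 nM for 10 min and FluoSpheres yellow/green 1/10,000 of a 1/10 stock for 24 h. Media replaced before Leica TCS SP2 confocal imaging; excitation 488 (lysosome), 543 (mitochondria), 633 nm (HPPH).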

[3] = Drug uptake in human U87 cell lysosomes assessed as color overlay at 0.25 to 2 uM after 4 to 24 hrs in dark by FluoSpheres yellow green dye-based confocal microscopic analysis; type: ADME, Lysosome; conditions: u-87mg atcc
How it was run: (§2)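 U87 glioblastoma cells seeded at 1.25 × 10⁵ in glass-bottom dishes, cultured 24–48 h, then given conjugate at 0.25, 0.5, 1.0 or 2.0 µM in the dark at 37°C for 4 h and 24 h. Co-stained with MitoTracker Red 2.5 nM for 10 min and FluoSpheres yellow/green 1/10,000 of a 1/10 stock for 24 h. Confocal imaging with excitation 488, 543 and 633 nm.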

[4] = Phototoxicity against human U87 cells assessed as reduction in cell viability preincubated for 24 hrs with subsequent irradiation 4 J/cm2 followed by 48 hrs incubation in dark by MTT assay; type: functional, cell-based, U-87MG ATCC; conditions: U-87 MG, light or radiation study
How it was run: (§3)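 Colon-26 (RPMI-1640, 10% FCS) or U87 (MEM, 10% FCS) cells at 5000/well were given conjugate at 0–4 µM for 24 h. Compounds were formulated in 1% Tween-80/D5W and diluted in medium. Cells were washed and refed, then irradiated at 4 J/cm², 3.2 mW/cm². Then 44 h at 37°C in the dark, MTT 4 h, DMSO, A560. EC50 at 4 J/cm². Colon-26: two independent experiments, triplicates.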

[5] = Drug uptake in Balb/c mouse liver implanted with mouse Colon 26 cells at 0.3 umol/kg, iv after 24 hrs by reflectance spectroscopic analysis; type: ADME, organism-based; conditions: in vivo
[6] = Phototoxicity against mouse Colon 26 cells assessed as reduction in cell viability preincubated for 24 hrs with subsequent 4 J/cm2 irradiation measured after 48 hrs incubation in dark by MTT assay; type: functional, cell-based; conditions: Colon 26, light or radiation study; how it was run: as §3
[7] = Ratio of drug uptake in tumor to skin in Balb/c mouse implanted with mouse Colon 26 cells at 0.3 umol/kg, iv after 24 hrs by reflectance spectroscopic analysis; type: ADME, organism-based; conditions: in vivo
[8] = Drug uptake in human U87 cell mitochondria assessed as color overlay at 0.25 to 2 uM after 4 to 24 hrs in dark by mitotracker red dye-based confocal microscopic analysis; type: ADME; conditions: u-87mg atcc; how it was run: as §2
[9] = Drug uptake in mouse colon 26 cell mitochondria assessed as color overlay at 0.25 to 2 uM after 4 to 24 hrs in dark by mitotracker red dye-based confocal microscopic analysis; type: ADME; conditions: colon 26, 2 µM; how it was run: as §1
[10] = Phototoxicity against mouse Colon 26 cells implanted in Balb/c mouse assessed as tumor cure incidents at 3.5 umol/kg, iv pretreated for 24 hrs subsequent irradiation at 128 J/cm2 measured after 60 days relative to control; type: functional
How it was run: (§4)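 BALB/c mice bore s.c. Colon-26 tumors (1 × 10⁶ cells, shoulder) of 4–5 mm. Conjugate given i.v. via tail vein at 0.4, 0.75, 1.5, 2.5 or 3.5 µmol/kg. At 24 h unanesthetized mice got 665 nm laser, 128 J/cm², 14 mW/cm², 1.1 cm spot. Regrowth checked daily, volume L*W²/2. Cure = no palpable tumor by day 60; euthanasia at 400 mm³.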

[11] = test system: Colon 26; assay: Phototoxicity against mouse Colon 26 cells implanted in Balb/c mouse assessed as increase in tumor cure incidents at 0.75 to 1.5 umol/kg, iv preincubated for 24 hrs with subsequent irradiation at 128 J/cm2 measured up to 60 days; type: functional, organism-based; how it was run: as §4
[12] = test system: Mus musculus; assay: Toxicity in Balb/c mouse implanted with mouse Colon 26 cells assessed as morbidity at 2.5 to 3.5 umol/kg, iv preincubated for 24 hrs subsequent irradiation at 128 J/cm2 measured up to 60 days; type: organism-based; conditions: in vivo, 1440 h
How it was run: (§5)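 BALB/c mice carried s.c. Colon-26 tumours (1 × 10⁶ cells, right posterior shoulder) grown to 4–5 mm. Conjugates were given i.v. via the tail vein at 0.4–3.5 µmol/kg. At 24 h, unanaesthetised restrained mice received 665 nm laser light on a 1.1 cm spot (128 J/cm², 14 mW/cm²). Mice were observed daily for up to 60 days for death or morbidity, which led to euthanasia.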

[13] = test system: Mus musculus; assay: Toxicity in Balb/c mouse implanted with mouse Colon 26 cells assessed as mortality at 2.5 to 3.5 umol/kg, iv preincubated for 24 hrs subsequent irradiation at 128 J/cm2 measured up to 60 days; type: organism-based; conditions: in vivo, 1440 h; how it was run: as §5
[14] = Phototoxicity against mouse Colon 26 cells implanted in Balb/c mouse assessed as tumor cure incidents at 1.5 umol/kg, iv preincubated for 24 hrs with subsequent irradiation at 128 J/cm2 measured after 60 days; type: functional; how it was run: as §4
[15] = Drug uptake in human U87 cells at 1 uM after 24 hrs in dark by flow cytometry; type: ADME, cell-based; conditions: u-87mg atcc
How it was run: (§6)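 Colon-26 or U87 cells seeded at 5.0 × 10⁵ per well, 24 h, then exposed to conjugate at 1 µM in the dark at 37°C for 24 h. Cells harvested, spun cold at 10°C, resuspended in cold 2% FCS in PBS, run on a BD LSR II. Analysis used the 405 nm violet laser with 780/60, 710/50 and 660/20 nm filters.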

[16] = Drug uptake in immunocompromized nude mouse tumor xenografted with human U87 cells at 0.03 umol/kg, iv after 24 to 72 hrs by reflectance spectroscopic analysis; type: ADME, organism-based, Neoplasm, U-87MG ATCC; conditions: in vivo
[17] = Drug uptake in mouse colon 26 cell mitochondria assessed as color overlay at 1 uM after 24 hrs in dark by mitotracker red dye-based confocal microscopic analysis; type: ADME; conditions: colon 26, 24 h
How it was run: (§7)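 Colon-26 cells held with conjugate at 1 µM, imaged 24 h later by confocal microscopy. Lysosomal dye FluoSpheres yellow green at 1/100,000 dilution of commercial stock; mitochondrial MitoTracker Red at 2.5 nM for 10 min. Overlays of the conjugate signal with each organelle dye.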

[18] = Drug uptake in human U87 cell mitochondria assessed as color overlay at 1 uM after 24 hrs in dark by mitotracker red dye-based confocal microscopic analysis; type: ADME; conditions: u-87mg atcc
How it was run: (§8)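 U87 cells held with conjugate at 1 µM, imaged 24 h later by confocal microscopy. Lysosomal FluoSpheres yellow green at 1/100,000 dilution of commercial stock; MitoTracker Red 2.5 nM for 10 min. Overlays of the conjugate signal with each organelle dye.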

[19] = Drug uptake in mouse colon 26 cell lysosomes assessed as color overlay at 1 uM after 24 hrs in dark by FluoSpheres yellow green dye-based confocal microscopic analysis; type: ADME, Lysosome; conditions: colon 26, 24 h; how it was run: as §7
[20] = Drug uptake in mouse Colon 26 cells at 1 uM after 24 hrs in dark by flow cytometry; type: ADME, cell-based; conditions: colon 26, 24 h; how it was run: as §6
[21] = Drug uptake in human U87 cell lysosomes assessed as color overlay at 1 uM after 24 hrs in dark by FluoSpheres yellow green dye-based confocal microscopic analysis; type: ADME, Lysosome; conditions: u-87mg atcc; how it was run: as §8

SMILES | Activity [1] | Drug uptake [2] | Drug uptake [3] | EC50 [4] [nM] | Drug uptake [5] | EC50 [6] [nM] | Ratio [7] | Drug uptake [8] | Drug uptake [9] | Activity [10] [%] | Activity [11] | Activity [12] | Activity [13] | Activity [14] [%] | Drug uptake [15] | Drug uptake [20] | further results
CCCCCCOC(C)c1c(C)c2cc3nc(c4c5[nH]c(cc6nc(cc1[nH]2)C(C)=C6CC)c(C)c5C(=O)C4)[C@@H](CCC(=O)NCCCCCCNC(=O)c1ccc(SC2=C(/C=C/C4=[N+](CCCCS(=O)(=O)[O-])c5ccc6ccccc6c5C4(C)C)CCC/C2=C\C=C2\N(CCCCS(=O)(=O)O)c4ccc5ccccc5c4C2(C)C)cc1)[C@@H]3C (stereo partly specified) | Active | Active | Active | 590 | Active | 720 | 2.3 | Active | Active | 70 | Active |  |  |  |  |  | 
CCCCCCOC(C)c1c(C)c2cc3nc(c4c5[nH]c(cc6nc(cc1[nH]2)C(C)=C6CC)c(C)c5C(=O)C4)[C@@H](CCC(=O)NCCNC(=O)c1ccc(SC2=C(/C=C/C4=[N+](CCCCS(=O)(=O)[O-])c5ccc6ccccc6c5C4(C)C)CCC/C2=C\C=C2\N(CCCCS(=O)(=O)O)c4ccc5ccccc5c4C2(C)C)cc1)[C@@H]3C (stereo partly specified) |  | Active | Active | 790 | Active | 2510 | 2 | Active | Active |  |  | Toxic | Toxic |  |  |  | 
CCCCCCOC(C)c1c(C)c2cc3nc(c4c5[nH]c(cc6nc(cc1[nH]2)C(C)=C6CC)c(C)c5C(=O)C4)[C@@H](CCC(=O)NCCCCNC(=O)c1cccc(SC2=C(/C=C/C4=[N+](CCCCS(=O)(=O)[O-])c5ccc6ccccc6c5C4(C)C)CCC/C2=C\C=C2\N(CCCCS(=O)(=O)O)c4ccc5ccccc5c4C2(C)C)c1)[C@@H]3C (stereo partly specified) | Active |  |  | 150 | Active | 180 | 6.5 |  |  |  |  |  |  | 80 | Active | Active | Drug uptake [16]: Active; Drug uptake [17]: Active; Drug uptake [18]: Active; Drug uptake [19]: Active; Drug uptake [21]: Active
CCCCCCOC(C)c1c(C)c2cc3nc(c4c5[nH]c(cc6nc(cc1[nH]2)C(C)=C6CC)c(C)c5C(=O)C4)[C@@H](CCC(=O)NCCCCCCNC(=O)c1cccc(SC2=C(/C=C/C4=[N+](CCCCS(=O)(=O)[O-])c5ccc6ccccc6c5C4(C)C)CCC/C2=C\C=C2\N(CCCCS(=O)(=O)O)c4ccc5ccccc5c4C2(C)C)c1)[C@@H]3C (stereo partly specified) |  | Active | Active | 380 | Active | 200 | 2.5 | Active | Active | 90 | Active |  |  |  |  |  | 
CCCCCCOC(C)c1c(C)c2cc3nc(c4c5[nH]c(cc6nc(cc1[nH]2)C(C)=C6CC)c(C)c5C(=O)C4)[C@@H](CCC(=O)NCCNC(=O)c1cccc(SC2=C(/C=C/C4=[N+](CCCCS(=O)(=O)[O-])c5ccc6ccccc6c5C4(C)C)CCC/C2=C\C=C2\N(CCCCS(=O)(=O)O)c4ccc5ccccc5c4C2(C)C)c1)[C@@H]3C (stereo partly specified) |  | Active | Active | 570 | Active | 1580 | 2.5 | Active | Active |  |  | Toxic | Toxic | 80 |  |  | 
CCCCCCOC(C)c1c(C)c2cc3nc(c4c5[nH]c(cc6nc(cc1[nH]2)C(C)=C6CC)c(C)c5C(=O)C4)[C@@H](CCC(=O)NCCCCNC(=O)c1ccc(SC2=C(/C=C/C4=[N+](CCCCS(=O)(=O)[O-])c5ccc6ccccc6c5C4(C)C)CCC/C2=C\C=C2\N(CCCCS(=O)(=O)O)c4ccc5ccccc5c4C2(C)C)cc1)[C@@H]3C (stereo partly specified) |  | Active | Active | 290 | Active | 130 | 10 | Active | Active |  |  |  |  | 20 | Active | Active | 
